# Screening results as filed in PubChem.
# Sampled rows, rich in hits. Any-hit rate of the full collection: about 3.9%.
# FLuc stim CS: firefly luciferase counter-screen for stimulation assays. AID 1027. ATPlite luciferase biochemical, luminescence, 10 min; 0 = ATP-free wells, 1 = DMSO control. 200,000 tested, under 10 active. activation factor at 10 µM;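 active = luciferase activation factor, scaled between plate controls, of at least 2 with compound at 10 µM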
# Target sequence (P08659 whole entry, looked up): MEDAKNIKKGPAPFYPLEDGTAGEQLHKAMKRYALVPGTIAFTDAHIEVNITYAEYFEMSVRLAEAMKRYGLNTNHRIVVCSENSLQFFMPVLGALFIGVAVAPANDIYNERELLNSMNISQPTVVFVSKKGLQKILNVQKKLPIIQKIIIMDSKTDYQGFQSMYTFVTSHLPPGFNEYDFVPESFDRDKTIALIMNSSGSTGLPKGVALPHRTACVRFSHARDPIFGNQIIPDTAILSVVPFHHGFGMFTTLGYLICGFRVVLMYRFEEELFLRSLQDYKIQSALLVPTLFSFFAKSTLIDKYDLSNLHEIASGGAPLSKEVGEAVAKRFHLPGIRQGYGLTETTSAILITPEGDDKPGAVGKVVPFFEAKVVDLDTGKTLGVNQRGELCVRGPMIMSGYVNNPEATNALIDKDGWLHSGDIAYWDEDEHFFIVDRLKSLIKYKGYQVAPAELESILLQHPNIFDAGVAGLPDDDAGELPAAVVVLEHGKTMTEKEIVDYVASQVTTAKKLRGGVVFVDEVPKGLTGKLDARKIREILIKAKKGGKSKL
#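 System: Luciferase/luciferin detection reagent, cell-free biochemical luciferase assay | Medium: PBS buffer for ATP | Dosing: Test compounds dosed from 2 mM stocks in 100% DMSO | Timing: 10 min at ambient temperature | Signal: Luminescence measurement of luciferase light output | Evaluation: Luciferase activation, seen as luminescence increase over controls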
# APP 5'UTR act: activates APP 5'UTR luciferase reporter; hit rate 1% among 190,000; AID 1276; SH-SY5Y APP 5'UTR luciferase reporter, luminescence; zero percent = DMSO vehicle wells; activation, % at 2 µM;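 active = activation above a set limit, based on mean plus 3 SD of controls, cut at about 140% in these data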
# FLuc inh counter: counter-screen for luciferase assay inhibitors: firefly luciferase inhibition. P08659. ATPLite firefly luciferase biochemical luminescence, 10 min. inhibition, % at 10 µM. hit rate 1.5% among 200,000. AID 1006;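 active = inhibition above about 50% when tested at 10 µM, limit read from the data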
# NF-kB neuron act: raises NF-kB expression in human neuronal cells | NF-kB reporter expression; hits give high values | fold change at 12.5 µM | hit rate 1.6% among 190,000; in the data active = fold change above about 3.3
# Rad51 HR inh: blocks human Rad51 in homologous recombination | hRad51 DNA strand exchange, fluorescence dequenching | hit rate 0.085% among 200,000 | inhibition, % at 10 µM | Q06609 | AID 1385;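 active = inhibition above 40% at the single screening dose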
#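 System: hRad51 filaments on single-stranded DNA; reagent: Fluorescein- and BHQ1-tagged 47-mer duplex; compound dosing: one concentration, 10 µM final; timing: filaments 15 min 37 °C, then compound 30 min; measured by: fluorescein emission 520 nm, excitation 485 nm; benchmarks: per-plate controls and blanks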
# STAT1 act: STAT1 signaling activation | NIH 3T3 STAT1-luciferase reporter, IFN-gamma, luminescence; 100% = IFN-gamma alone, no compound | activation (% of control), % at 5.5 µM | hit rate 2.6% among 200,000 | AID 932;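 active = activation above the screen-wide mean activation plus 3 SD, cut at about 130% in these data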
# Hits are given with their value; – = inactive; · = no result shown.
SMILES,FLuc stim CS,APP 5'UTR act,FLuc inh counter,NF-kB neuron act,Rad51 HR inh,STAT1 act
CCN(CC)C(=S)Oc1ccc(Cl)cc1Cl,·,·,·,·,–,·
Cc1cc(-c2cn3ccccc3n2)c(C)n1-c1ccccc1,–,175.9,93.8,–,–,–
COC(=O)c1cc(-c2ccc(C)cc2)n[nH]1,–,–,–,–,–,–
Cc1cc(C)cc(-n2c(SCC(=O)Nc3cccc(S(=O)(=O)NC4=NCCCCC4)c3)nc3ccccc3c2=O)c1,–,–,–,–,–,–
COC(=O)c1sc2nc3c(cc2c1N)C(=O)CC(C)(C)C3,–,–,–,–,–,–
O=C(Nc1ccccc1)c1ccc(CSc2ncccn2)cc1,–,151.7,–,–,–,139.4
CCOc1ccc(NC(=S)NC(=O)c2c(Br)cnn2C)c([N+](=O)[O-])c1,–,–,64,–,–,–
NC(=O)c1cc2ccccc2o/c1=N\NC(=O)c1ccncc1,–,–,–,–,–,–
O=C(c1cc(-c2cccs2)on1)N1CCN(c2ccc(F)cc2)CC1,–,–,–,3.4,–,–
Cc1ccc2oc(-c3cccc(N)c3)nc2c1,–,158,88,8.9,·,–
CCCOc1ccc(-c2nnc(-c3ccco3)o2)cc1,–,–,77.0,–,–,–
Cc1cc(C(=O)N/N=C/c2ccc3c(c2)OCO3)c(C)o1,–,–,63.9,–,–,–
CCOc1cc(NC(=O)CCl)c(OCC)cc1NC(=O)CCl,·,·,·,·,–,·
O=C(NC(=S)Nc1nc2c(s1)CCCC2)c1ccc(C(=O)c2ccccc2)cc1,–,–,–,–,–,–
Cc1ccc2nc(NC(=O)CCn3c(=O)sc4ccccc43)sc2c1,–,–,–,–,–,–
CCCN1CCc2c(sc(NC(=S)NC(=O)c3ccccc3)c2C#N)C1,–,–,–,–,–,–
FC(F)(F)c1cnc(-c2cnc(-c3ccccn3)nc2)c(Cl)c1,–,–,63.8,–,–,–
Cc1ccccc1NC(=O)c1ccc(NC(=O)C2CC(=O)OC23CCCCC3)cc1 (stereo not drawn),–,–,–,–,–,–
COc1ccccc1CC(=O)O/N=C(\N)c1ccccn1,·,·,·,·,–,·
C/C(=N\NC(=O)c1ccc(NS(=O)(=O)c2cccs2)cc1)c1cccs1,–,–,–,–,–,–
O=C(NCc1ccc(F)cc1)c1ccc2c(c1)S(=O)(=O)c1ccccc1C2=O,·,·,·,·,–,·
Cc1ccccc1-c1cc(-c2ccccc2O)n[nH]1,–,157.6,–,7.65,–,–
Cc1cc(C)n2c(=O)c3ccc(Cl)cc3nc2c1C#N,–,–,–,–,–,–
O=C(CN1CCN(C(=O)c2ccco2)CC1)Nc1ccc2c(c1)OCCO2,–,–,–,–,–,–
CCc1ccc(S(=O)(=O)c2n[nH]n3c2nc(=O)c2ccccc23)cc1,–,–,–,–,–,–
SMILES,FLuc stim CS,APP 5'UTR act,FLuc inh counter,NF-kB neuron act,Rad51 HR inh,STAT1 act
CCc1nnc(NC(=O)c2cc3c(s2)CCCCC3)s1,·,–,·,·,–,–
CN(/N=C/c1ccc([N+](=O)[O-])o1)c1ccccc1,–,–,–,–,–,135.0
Cc1cc(C)c(C#N)c(SCc2nnc(-c3ccccc3)o2)n1,–,–,–,–,·,–
COc1ccc(N=Cc2cc3c(cc2O)OC(N)=C(C#N)C3c2ccccc2)cc1 (stereo not drawn),–,–,–,–,–,–
COc1ccc(-c2noc(-c3ccoc3C)n2)cc1OC,–,–,–,3.58,–,142.6
CCCc1sc(N/N=C/c2ccccn2)nc1-c1ccc(F)cc1,–,–,–,–,–,–
COC(=O)c1cn[nH]c1NC(=S)Nc1ccc(Cl)c(Cl)c1,–,221.8,–,–,–,145.2
COc1ccc(C(=O)NCCNc2ccccc2[N+](=O)[O-])cc1,–,162.6,61.6,–,–,148.4
O=C(CCN1C(=O)c2cccc3cccc(c23)C1=O)N1CCOCC1,–,–,–,–,–,129
Clc1ccccc1N=C1NN=C(c2cccs2)CS1,–,183,–,4.3,–,143
Clc1ccccc1/C=C/C=N/Nc1nc(N2CCOCC2)nc(N2CCOCC2)n1,–,–,–,·,·,–
O=C1/C(=C/c2ccccn2)COc2ccccc21,–,–,–,–,–,–
CC(C)OC(=O)c1sc2nc(-c3ccccc3)ccc2c1N,–,168.3,72.7,–,–,–
Cc1ccc(-c2nc(-c3cccnc3)no2)c(C)c1,–,144.0,64.9,4.77,–,147.3
COc1ccccc1OCCN1CSC(=S)N(C)C1,–,–,–,6.6,·,–
O=C(N/N=C/c1ccc(Cl)cc1Cl)c1n[nH]c2c1CCCC2,–,–,–,–,–,–
CC(/C=N/NC(=O)c1cc(-c2cccn2C)n[nH]1)=C\c1ccccc1,·,·,·,·,–,·
COc1ccc(-c2nnsc2N2C(=O)c3ccccc3C2=O)cc1,·,·,·,·,–,·
CC(C)n1cnc2cc(NCc3nc4ccccc4n3C)ccc21,–,186,54,–,·,150
CC(C)(CNC(=S)NCCc1ccccc1)CNC(=S)NCCc1ccccc1,–,–,–,–,–,–
O=Cc1c(OCc2ccccc2)ccc2ccccc12,–,–,–,–,–,134.2
COP(=O)(CC(=O)c1ccccc1)CC(=O)c1ccccc1,–,–,–,–,–,–
CCOc1ccc2nc(N3C(=O)/C(=C/c4ccccc4)NC3=S)sc2c1,–,–,–,–,–,137.3
COc1ccc(/C=C/C(=O)Nc2cccc(C(C)=O)c2)cc1,–,–,70,–,–,130
NC(=S)c1c(Cl)cc(C(F)(F)F)cc1Cl,·,·,·,·,–,·
SMILES,FLuc stim CS,APP 5'UTR act,FLuc inh counter,NF-kB neuron act,Rad51 HR inh,STAT1 act
Cc1cc(C)n(-c2ncccc2[N+](=O)[O-])n1,·,·,·,·,–,·
CCCCCn1cnc2sc(CC)cc2c1=O,–,–,–,–,–,143.6
COc1ccc(-n2nc([N+](=O)[O-])c(=NCc3cccnc3)n2O)cc1,–,–,–,–,–,148.8
Cn1c(N=Nc2ccccc2)nc2ccccc21,–,180,95,3.6,·,131
COc1ccc(C(=O)NNC2=NCCCCC2)cc1,–,–,–,–,–,–
CC(C)Nc1ccc(Nc2ccnc3cc4ccccc4cc23)cc1,·,·,·,·,46.2,·
C=CCN(CC=C)CCOc1cc(C)ccc1[N+](=O)[O-],–,–,–,–,42,–
S=C(Nc1ccc(Cl)cc1Cl)N1CCOCC1,–,–,–,–,–,–
Cc1ccc(/C=C/c2nnc(-c3ccc(C)cc3)o2)cc1,–,–,–,–,–,–
O=C(Oc1ccc2ccccc2c1Br)N1CCCCCC1,–,172,–,–,–,135
CC1CCCCN1CCCNC(=O)c1cc(Br)c(Br)[nH]1 (stereo not drawn),–,–,–,–,·,–
Cc1ccc2cc(CCNC(=O)c3cccs3)c(=O)[nH]c2c1,–,–,–,–,·,139
Nc1c(C(=O)N2CCCC2)sc2nc3c(cc12)CCCCCC3,–,–,–,–,–,147
